Here are results for 13 compounds from ChEMBL document CHEMBL4011598, “Sulfonamides as Selective NaV1.7 Inhibitors: Optimizing Potency and Pharmacokinetics While Mitigating Metabolic Liabilities” (J Med Chem, 2017).

Sequence of Sodium channel protein type 9 subunit alpha (Q15858 whole entry): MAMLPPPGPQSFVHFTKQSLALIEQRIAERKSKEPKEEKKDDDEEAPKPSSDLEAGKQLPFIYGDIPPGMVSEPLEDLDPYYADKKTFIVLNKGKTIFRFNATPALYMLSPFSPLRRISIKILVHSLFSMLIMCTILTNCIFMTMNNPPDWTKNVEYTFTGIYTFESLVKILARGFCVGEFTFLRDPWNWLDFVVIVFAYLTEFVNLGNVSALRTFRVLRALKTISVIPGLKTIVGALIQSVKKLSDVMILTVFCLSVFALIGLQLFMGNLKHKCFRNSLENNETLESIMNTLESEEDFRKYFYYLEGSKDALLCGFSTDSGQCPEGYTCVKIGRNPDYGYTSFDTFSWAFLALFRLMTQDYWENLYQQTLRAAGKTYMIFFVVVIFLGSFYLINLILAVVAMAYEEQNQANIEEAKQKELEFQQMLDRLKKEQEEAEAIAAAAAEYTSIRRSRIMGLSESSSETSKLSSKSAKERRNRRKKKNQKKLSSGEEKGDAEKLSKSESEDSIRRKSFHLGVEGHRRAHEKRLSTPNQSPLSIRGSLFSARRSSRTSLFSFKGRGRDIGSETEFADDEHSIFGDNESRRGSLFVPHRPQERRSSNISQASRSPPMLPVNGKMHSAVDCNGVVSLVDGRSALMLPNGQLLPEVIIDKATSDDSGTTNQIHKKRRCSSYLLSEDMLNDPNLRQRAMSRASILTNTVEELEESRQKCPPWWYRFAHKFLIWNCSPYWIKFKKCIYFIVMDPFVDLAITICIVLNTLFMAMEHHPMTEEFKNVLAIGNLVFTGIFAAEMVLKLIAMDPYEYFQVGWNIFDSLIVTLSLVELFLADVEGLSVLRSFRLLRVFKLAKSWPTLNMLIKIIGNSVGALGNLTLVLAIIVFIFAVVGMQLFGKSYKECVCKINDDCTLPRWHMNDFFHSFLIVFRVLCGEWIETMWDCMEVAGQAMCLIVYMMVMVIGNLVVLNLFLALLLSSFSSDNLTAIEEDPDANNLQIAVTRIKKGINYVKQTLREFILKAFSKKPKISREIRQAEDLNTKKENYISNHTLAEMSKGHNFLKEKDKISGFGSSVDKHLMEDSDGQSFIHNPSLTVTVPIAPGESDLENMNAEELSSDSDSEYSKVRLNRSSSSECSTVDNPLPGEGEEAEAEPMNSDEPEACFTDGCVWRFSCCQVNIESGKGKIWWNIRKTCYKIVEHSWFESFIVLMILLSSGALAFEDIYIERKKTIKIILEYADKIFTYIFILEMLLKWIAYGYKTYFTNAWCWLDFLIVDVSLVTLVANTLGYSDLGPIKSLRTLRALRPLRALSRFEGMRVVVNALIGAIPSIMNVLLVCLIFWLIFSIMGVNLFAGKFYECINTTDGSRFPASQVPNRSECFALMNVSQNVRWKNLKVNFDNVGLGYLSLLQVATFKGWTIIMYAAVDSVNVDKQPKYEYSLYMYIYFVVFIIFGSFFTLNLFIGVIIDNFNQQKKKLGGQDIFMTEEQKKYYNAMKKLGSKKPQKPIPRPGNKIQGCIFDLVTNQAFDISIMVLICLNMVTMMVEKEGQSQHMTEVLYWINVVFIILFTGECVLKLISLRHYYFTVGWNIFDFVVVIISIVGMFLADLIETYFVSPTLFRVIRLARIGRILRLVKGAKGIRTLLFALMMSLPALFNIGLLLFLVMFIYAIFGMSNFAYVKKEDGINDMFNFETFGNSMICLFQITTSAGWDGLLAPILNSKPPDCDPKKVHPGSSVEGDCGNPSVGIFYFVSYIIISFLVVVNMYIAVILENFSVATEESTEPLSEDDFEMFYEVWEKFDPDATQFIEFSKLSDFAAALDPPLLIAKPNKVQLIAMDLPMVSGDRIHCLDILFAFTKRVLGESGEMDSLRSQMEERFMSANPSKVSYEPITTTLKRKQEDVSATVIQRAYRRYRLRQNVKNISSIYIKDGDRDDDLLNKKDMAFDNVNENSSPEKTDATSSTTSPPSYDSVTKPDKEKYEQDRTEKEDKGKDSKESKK

The target in the first data set is Sodium channel protein type 5 subunit alpha (Homo sapiens, UniProt Q14524). In words: Inhibition of human Nav1.5 expressed in HEK293 cells assessed as reduction in peak inward current by ionworks quattro electrophysiology assay. Format: cell-based.
Sequence of Sodium channel protein type 5 subunit alpha (Q14524 whole entry): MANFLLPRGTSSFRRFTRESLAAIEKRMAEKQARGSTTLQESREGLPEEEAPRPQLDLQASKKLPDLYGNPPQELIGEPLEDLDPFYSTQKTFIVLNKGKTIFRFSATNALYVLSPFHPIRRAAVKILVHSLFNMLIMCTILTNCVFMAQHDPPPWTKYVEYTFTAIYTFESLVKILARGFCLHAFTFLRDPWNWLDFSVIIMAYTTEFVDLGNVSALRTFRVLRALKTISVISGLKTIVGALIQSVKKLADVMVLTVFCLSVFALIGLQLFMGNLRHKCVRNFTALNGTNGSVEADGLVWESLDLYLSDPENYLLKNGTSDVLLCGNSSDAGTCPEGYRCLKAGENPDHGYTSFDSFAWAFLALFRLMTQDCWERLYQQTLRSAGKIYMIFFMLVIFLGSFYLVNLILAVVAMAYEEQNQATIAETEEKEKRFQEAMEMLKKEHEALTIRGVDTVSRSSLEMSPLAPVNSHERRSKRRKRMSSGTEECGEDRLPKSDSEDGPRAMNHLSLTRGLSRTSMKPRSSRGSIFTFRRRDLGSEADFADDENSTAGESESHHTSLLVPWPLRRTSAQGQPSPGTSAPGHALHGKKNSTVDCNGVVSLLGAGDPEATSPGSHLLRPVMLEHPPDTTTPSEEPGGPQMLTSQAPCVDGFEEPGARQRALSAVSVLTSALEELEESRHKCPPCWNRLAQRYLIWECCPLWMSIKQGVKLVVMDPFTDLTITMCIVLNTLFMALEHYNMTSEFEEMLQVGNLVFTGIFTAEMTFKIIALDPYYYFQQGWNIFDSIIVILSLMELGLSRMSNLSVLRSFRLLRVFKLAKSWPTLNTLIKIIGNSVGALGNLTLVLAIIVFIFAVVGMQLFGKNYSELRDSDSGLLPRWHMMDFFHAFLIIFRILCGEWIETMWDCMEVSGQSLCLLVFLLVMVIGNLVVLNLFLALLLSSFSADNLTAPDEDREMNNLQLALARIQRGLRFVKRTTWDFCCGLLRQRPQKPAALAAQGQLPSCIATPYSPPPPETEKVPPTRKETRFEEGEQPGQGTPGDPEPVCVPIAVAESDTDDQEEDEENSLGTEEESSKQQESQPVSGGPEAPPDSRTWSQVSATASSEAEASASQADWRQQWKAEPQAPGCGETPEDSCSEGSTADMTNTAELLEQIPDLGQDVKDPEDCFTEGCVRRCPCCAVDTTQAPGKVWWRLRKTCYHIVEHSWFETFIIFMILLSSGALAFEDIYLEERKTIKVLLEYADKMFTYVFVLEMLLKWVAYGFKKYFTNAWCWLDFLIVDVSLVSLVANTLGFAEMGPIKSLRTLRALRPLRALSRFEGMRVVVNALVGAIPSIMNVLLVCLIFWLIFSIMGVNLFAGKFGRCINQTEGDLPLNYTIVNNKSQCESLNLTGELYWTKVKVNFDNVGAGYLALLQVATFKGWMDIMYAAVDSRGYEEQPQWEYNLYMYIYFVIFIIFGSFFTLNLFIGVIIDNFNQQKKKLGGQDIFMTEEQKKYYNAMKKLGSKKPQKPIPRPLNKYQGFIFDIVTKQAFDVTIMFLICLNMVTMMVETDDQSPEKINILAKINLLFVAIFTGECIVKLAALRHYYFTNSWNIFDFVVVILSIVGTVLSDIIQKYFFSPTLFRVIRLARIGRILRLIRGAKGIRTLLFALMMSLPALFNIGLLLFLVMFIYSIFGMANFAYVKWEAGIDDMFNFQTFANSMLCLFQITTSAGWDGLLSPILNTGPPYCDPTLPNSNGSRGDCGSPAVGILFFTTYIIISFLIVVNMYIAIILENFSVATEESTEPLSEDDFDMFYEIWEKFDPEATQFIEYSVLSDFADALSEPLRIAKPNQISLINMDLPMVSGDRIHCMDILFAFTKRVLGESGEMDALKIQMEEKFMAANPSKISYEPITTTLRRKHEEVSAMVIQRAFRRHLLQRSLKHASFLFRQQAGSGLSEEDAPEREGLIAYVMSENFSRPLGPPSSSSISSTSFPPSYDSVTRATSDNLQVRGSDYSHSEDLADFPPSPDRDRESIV
Details: not given
(In general: Patch clamp records ionic current or voltage across a cell membrane.)
As usually defined, the IC50 is the point on the concentration scale where inhibition reaches its midpoint. For the compound `COc1cc(-c2cc(F)cnc2OC)c(F)cc1-c1nccc2cc(S(=O)(=O)Nc3ccon3)ccc12`, the IC50 was > 10000 nM.

Regarding `COc1cc(-c2cccc(F)c2)c(Cl)cc1-c1c(=O)n(C)cc2cc(S(=O)(=O)Nc3ccon3)ccc12`, the IC50 was > 10000 nM.

Consider `COc1cc(-c2cccc(F)c2)c(Cl)cc1-c1nccc2cc(S(=O)(=O)Nc3ncccn3)ccc12`, for which the IC50 is > 10000 nM.

As for `COc1cc(-c2cccc(F)c2)c(Cl)cc1-c1c(N)nnc2cc(S(=O)(=O)Nc3ccon3)ccc12`, the 50% inhibitory concentration (IC50) is 140 nM.

`COc1cc(-c2cccc(F)c2)c(Cl)cc1-c1nccc2cc(S(=O)(=O)Nc3ccncn3)ccc12`: the concentration for half-maximal inhibition (IC50) was > 10000 nM.

The test system of another data set is Canis familiaris. Nature of the data set: Unbound clearance in dog at 0.25 mg/kg, iv. The settings on record: in vivo. Format: ADME, organism-based, Canis lupus familiaris. The method, boiled down: (§1)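 Male dogs received a single 0.25 mg/kg iv dose in DMSO. Unbound clearance (CLu) is total clearance divided by fu, the unbound fraction in plasma.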
`COc1cc(-c2cccc(F)c2)c(Cl)cc1-c1ncc(O)c2cc(S(=O)(=O)Nc3ccon3)ccc12` showed a CL free of 2330 mL/min/kg.

`COc1cc(-c2cccc(F)c2)c(Cl)cc1-c1ncnc2cc(S(=O)(=O)Nc3ccon3)ccc12` returned a CL free of 417 mL/min/kg.

Test system in a further data set: not listed separately
Nature of the data set: Intrinsic clearance in human liver microsomes at 1 uM after 1 to 40 mins in presence of NADPH by LC-MS/MS analysis. The settings on record: read-out: CLH. Format: ADME, microsome.
Take `COc1cc(-c2cccc(F)c2)c(Cl)cc1-c1nccc2cc(S(=O)(=O)Nc3cccnn3)ccc12`: the microsomal CLint at 1 µM was < 14 µL/min/mg.

Consider `COc1cc(-c2cc(F)cnc2OC)c(F)cc1-c1nccc2cc(S(=O)(=O)Nc3ccon3)ccc12`, for which the microsomal CLint at 1 µM was < 14 µL/min/mg.

Take `COc1cc(-c2cccc(F)c2)c(Cl)cc1-c1c(=O)n(C)cc2cc(S(=O)(=O)Nc3ccon3)ccc12`: the microsomal CLint at 1 µM was < 14 µL/min/mg.

As for `COc1cc(-c2cccc(F)c2)c(Cl)cc1-c1nccc2cc(S(=O)(=O)Nc3ncccn3)ccc12`, the microsomal CLint at 1 µM was < 14 µL/min/mg.

As for `COc1cc(-c2cccc(F)c2)c(Cl)cc1-c1ncc(O)c2cc(S(=O)(=O)Nc3ccon3)ccc12`, the microsomal CLint at 1 µM stood at 15 µL/min/mg.

With `COc1cc(-c2cccc(Cl)c2)c(F)cc1-c1nccc2cc(S(=O)(=O)Nc3ccon3)ccc12`, the microsomal CLint at 1 µM was determined as 36 µL/min/mg.

With `COc1cc(-c2cccc(F)c2)c(Cl)cc1-c1ncnc2cc(S(=O)(=O)Nc3ccon3)ccc12`, the microsomal CLint at 1 µM is 21 µL/min/mg.

As for `COc1cc(-c2cccc(F)c2)c(Cl)cc1-c1c(N)nnc2cc(S(=O)(=O)Nc3ccon3)ccc12`, the microsomal CLint at 1 µM is < 14 µL/min/mg.

In the case of `COc1cc(-c2cccc(F)c2)c(Cl)cc1-c1nccc2cc(S(=O)(=O)Nc3ccncn3)ccc12`, the microsomal CLint at 1 µM is < 14 µL/min/mg.

Test system in a further data set: not listed separately
Nature of the data set: Intrinsic clearance in rat liver microsomes at 1 uM after 1 to 40 mins in presence of NADPH by LC-MS/MS analysis. Format: ADME, microsome. The conditions noted are these: read-out: CLH. Background: Microsomes from liver hold many membrane-bound enzymes, among them those of drug oxidation.
With `COc1cc(-c2cccc(F)c2)c(Cl)cc1-c1nccc2cc(S(=O)(=O)Nc3cccnn3)ccc12`, the microsomal CLint at 1 µM turned out to be 29 µL/min/mg.

Turning to `COc1cc(-c2cc(F)cnc2OC)c(F)cc1-c1nccc2cc(S(=O)(=O)Nc3ccon3)ccc12`, the microsomal CLint at 1 µM is 21 µL/min/mg.

Consider `COc1cc(-c2cccc(F)c2)c(Cl)cc1-c1c(=O)n(C)cc2cc(S(=O)(=O)Nc3ccon3)ccc12`, for which the microsomal CLint at 1 µM came out at 21 µL/min/mg.

Turning to `COc1cc(-c2cccc(F)c2)c(Cl)cc1-c1nccc2cc(S(=O)(=O)Nc3ncccn3)ccc12`, the microsomal CLint at 1 µM came to 32 µL/min/mg.

For `COc1cc(-c2cccc(F)c2)c(Cl)cc1-c1ncc(O)c2cc(S(=O)(=O)Nc3ccon3)ccc12`, the microsomal CLint at 1 µM stood at 28 µL/min/mg.

In the case of `COc1cc(-c2cccc(Cl)c2)c(F)cc1-c1nccc2cc(S(=O)(=O)Nc3ccon3)ccc12`, the microsomal CLint at 1 µM stood at 34 µL/min/mg.

For the compound `COc1cc(-c2cccc(F)c2)c(Cl)cc1-c1ncnc2cc(S(=O)(=O)Nc3ccon3)ccc12`, the microsomal CLint at 1 µM was 58 µL/min/mg.

On to `COc1cc(-c2cccc(F)c2)c(Cl)cc1-c1c(N)nnc2cc(S(=O)(=O)Nc3ccon3)ccc12`, for which the microsomal CLint at 1 µM is < 14 µL/min/mg.

On to `COc1cc(-c2cccc(F)c2)c(Cl)cc1-c1nccc2cc(S(=O)(=O)Nc3ccncn3)ccc12`, for which the microsomal CLint at 1 µM was < 14 µL/min/mg.

The target of a further data set is T1, PXR (NR1I2) (Homo sapiens, UniProt O75469).
T1 sequence (O75469 whole entry): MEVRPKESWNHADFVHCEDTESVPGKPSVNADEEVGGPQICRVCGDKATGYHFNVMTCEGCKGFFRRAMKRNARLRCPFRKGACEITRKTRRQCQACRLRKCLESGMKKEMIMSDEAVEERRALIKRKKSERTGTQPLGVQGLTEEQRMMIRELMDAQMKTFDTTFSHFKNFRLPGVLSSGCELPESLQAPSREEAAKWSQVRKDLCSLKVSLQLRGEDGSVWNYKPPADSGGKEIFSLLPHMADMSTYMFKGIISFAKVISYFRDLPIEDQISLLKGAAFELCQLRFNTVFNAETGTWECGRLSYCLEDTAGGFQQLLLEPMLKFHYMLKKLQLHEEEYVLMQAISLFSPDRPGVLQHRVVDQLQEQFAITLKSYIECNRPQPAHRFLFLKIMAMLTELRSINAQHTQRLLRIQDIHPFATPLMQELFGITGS
In words: Activation of human PXR at 10 uM in presence of rifampicin. The conditions noted are these: read-out: Activity. Format: ADME.
Regarding `COc1cc(-c2cc(F)cc(F)c2)c(C#N)cc1-c1nccc2cc(S(=O)(=O)Nc3ccon3)ccc12`, the activity at 10 µM was 54%.

As to `COc1cc(-c2cccc(F)c2)c(Cl)cc1-c1nccc2cc(S(=O)(=O)Nc3cccnn3)ccc12`, the activity at 10 µM turned out to be 52%.

On to `COc1cc(-c2cc(F)cnc2OC)c(F)cc1-c1nccc2cc(S(=O)(=O)Nc3ccon3)ccc12`, for which the activity at 10 µM stood at 151%.

For the compound `COc1cc(-c2cccc(F)c2)c(Cl)cc1-c1c(=O)n(C)cc2cc(S(=O)(=O)Nc3ccon3)ccc12`, the activity at 10 µM is 69%.

For `COc1cc(-c2cccc(F)c2)c(Cl)cc1-c1nccc2cc(S(=O)(=O)Nc3ncccn3)ccc12`, the activity at 10 µM came out at 31%.

Regarding `COc1cc(-c2cccc(F)c2)c(Cl)cc1-c1ncc(O)c2cc(S(=O)(=O)Nc3ccon3)ccc12`, the activity at 10 µM came out at 28%.

As for `COc1cc(-c2cccc(C(F)(F)F)c2)c(C#N)cc1-c1nccc2cc(S(=O)(=O)Nc3ccon3)ccc12`, the activity at 10 µM turned out to be 5%.

`COc1cc(-c2cccc(Cl)c2)c(F)cc1-c1nccc2cc(S(=O)(=O)Nc3ccon3)ccc12`: the activity at 10 µM amounted to 34%.

On to `COc1cc(-c2cccc(F)c2)c(Cl)cc1-c1ncnc2cc(S(=O)(=O)Nc3ccon3)ccc12`, for which the activity at 10 µM turned out to be 59%.

Take `COc1cc(-c2cccc(F)c2)c(Cl)cc1-c1c(N)nnc2cc(S(=O)(=O)Nc3ccon3)ccc12`: the activity at 10 µM came to 95%.

`COc1cc(-c2cc(F)cc(F)c2)ccc1-c1nccc2cc(S(=O)(=O)Nc3ccon3)ccc12`: the activity at 10 µM is 38%.

As to `COc1cc(-c2cccc(C(F)(F)F)c2)ccc1-c1nccc2cc(S(=O)(=O)Nc3ccon3)ccc12`, the activity at 10 µM came out at 7%.

For `COc1cc(-c2cccc(F)c2)c(Cl)cc1-c1nccc2cc(S(=O)(=O)Nc3ccncn3)ccc12`, the activity at 10 µM worked out at 24%.

Test system in a further data set: not listed separately
Nature of the data set: Total clearance in dog at 0.25 mg/kg, iv. Format: ADME, organism-based, Canis lupus familiaris. The conditions noted are these: in vivo. The method, boiled down:
as §1
As a reminder, the clearance is the volume of plasma or blood freed of the substance per unit of time. Low readings indicate inefficient removal, high ones efficient removal. As to `COc1cc(-c2cccc(F)c2)c(Cl)cc1-c1ncc(O)c2cc(S(=O)(=O)Nc3ccon3)ccc12`, the clearance is 2.17 mL/min/kg.

With `COc1cc(-c2cccc(F)c2)c(Cl)cc1-c1ncnc2cc(S(=O)(=O)Nc3ccon3)ccc12`, the clearance was 2 mL/min/kg. The clearance values of the last two compounds are within 1.5-fold of each other.

In another data set the target is Cytochrome P450 3A4 (Homo sapiens, UniProt P08684). In words: Inhibition of CYP3A4 (unknown origin).
Sequence of Cytochrome P450 3A4 (P08684 whole entry): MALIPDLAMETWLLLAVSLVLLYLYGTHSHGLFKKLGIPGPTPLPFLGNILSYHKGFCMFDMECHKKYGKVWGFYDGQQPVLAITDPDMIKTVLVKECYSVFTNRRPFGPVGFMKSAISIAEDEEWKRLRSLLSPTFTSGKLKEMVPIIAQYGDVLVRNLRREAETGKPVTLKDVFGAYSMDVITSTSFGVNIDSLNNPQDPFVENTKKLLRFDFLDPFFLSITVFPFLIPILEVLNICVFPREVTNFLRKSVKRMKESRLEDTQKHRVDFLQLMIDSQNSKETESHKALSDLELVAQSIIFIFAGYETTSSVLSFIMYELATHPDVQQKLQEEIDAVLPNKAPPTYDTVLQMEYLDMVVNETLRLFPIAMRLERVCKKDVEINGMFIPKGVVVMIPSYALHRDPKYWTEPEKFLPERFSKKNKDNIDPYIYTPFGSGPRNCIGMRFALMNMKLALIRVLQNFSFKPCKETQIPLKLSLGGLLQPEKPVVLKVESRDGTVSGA
Details: not given
The class given is ADME.
`COc1cc(-c2cccc(F)c2)c(Cl)cc1-c1nccc2cc(S(=O)(=O)Nc3cccnn3)ccc12`: the concentration for half-maximal inhibition (IC50) was > 27000 nM.

For `COc1cc(-c2cccc(F)c2)c(Cl)cc1-c1nccc2cc(S(=O)(=O)Nc3ncccn3)ccc12`, the half-inhibitory concentration (IC50) was > 27000 nM.

Take `COc1cc(-c2cccc(F)c2)c(Cl)cc1-c1nccc2cc(S(=O)(=O)Nc3ccncn3)ccc12`: the IC50 was > 27000 nM.

A further data set addresses Sodium channel protein type 9 subunit alpha (Homo sapiens, UniProt Q15858). In words: Inhibition of human Nav1.7 expressed in HEK293 cells incubated for 3 to 5 mins at -125 mV holding potential by electrophysiology assay. The class given is cell-based.
Details: not given
On to `COc1cc(-c2cc(F)cc(F)c2)c(C#N)cc1-c1nccc2cc(S(=O)(=O)Nc3ccon3)ccc12`, for which half-maximal inhibition (IC50) required 140 nM.

`COc1cc(-c2cccc(F)c2)c(Cl)cc1-c1nccc2cc(S(=O)(=O)Nc3ncccn3)ccc12` displayed a concentration for half-maximal inhibition (IC50) of 120 nM.

Compound `COc1cc(-c2cccc(C(F)(F)F)c2)c(C#N)cc1-c1nccc2cc(S(=O)(=O)Nc3ccon3)ccc12` came in with an IC50 of 28 nM.

Consider `COc1cc(-c2cccc(C(F)(F)F)c2)ccc1-c1nccc2cc(S(=O)(=O)Nc3ccon3)ccc12`, for which half-maximal inhibition (IC50) required 61 nM.

Consider `COc1cc(-c2cccc(F)c2)c(Cl)cc1-c1nccc2cc(S(=O)(=O)Nc3ccncn3)ccc12`, for which the 50% inhibitory concentration (IC50) came to 65 nM.
